{"source": "ChEMBL document CHEMBL1136298", "about": "“Synthesis of novel C2 and C2-C8 linked pyrrolo[2,1-c][1,4]benzodiazepine-naphthalimide hybrids as DNA-binding agents” (2003)", "key": {"T47D": {"tested_on": "T47D", "test": "In vitro cytotoxic activity against breast T-47D cell line", "type": "functional", "conditions": "Homo sapiens"}, "CCRF-CEM": {"tested_on": "CCRF-CEM", "test": "In vitro cytotoxic activity against leukemia CCRF-CEM cell line", "type": "functional", "conditions": "Homo sapiens"}, "NCI-H460": {"tested_on": "NCI-H460", "test": "In vitro anticancer activity against lung NCI-H460 cell line", "type": "functional, Homo sapiens", "method_in_brief": "(§1)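 Primary screen in a three-cell-line panel of MCF7 (breast), NCI-H460 (lung) and SF-268 (CNS), with each compound tested as one dose at 10⁻⁴ molar.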"}, "SF-268": {"tested_on": "SF-268", "test": "In vitro anticancer activity against SF-268 (CNS) cell line", "type": "functional, Homo sapiens", "method_in_brief": "as §1"}, "MCF7": {"tested_on": "MCF7", "test": "In vitro anticancer activity against breast MCF-7 cell line", "type": "functional, Homo sapiens", "method_in_brief": "as §1"}, "MOLT-4": {"tested_on": "MOLT-4", "test": "In vitro cytotoxic activity against MOLT-4 cell line", "conditions": "Homo sapiens"}, "HL-60": {"tested_on": "HL-60", "test": "In vitro cytotoxic activity against HL60 (TB) cell line", "type": "functional", "conditions": "Homo sapiens"}, "SR": {"tested_on": "SR", "test": "In vitro cytotoxic activity against SR cell line", "type": "functional", "conditions": "Homo sapiens"}, "SNB-19": {"tested_on": "SNB-19", "test": "In vitro cytotoxic activity against central nervous system (CNS) SNB-19 cell line", "type": "functional", "conditions": "Homo sapiens"}}}
{"smiles": "COc1cc2c(cc1OCc1ccccc1)N=C[C@@H]1C/C(=C\\C(=O)NCCCN3C(=O)c4cccc5cccc(c45)C3=O)CN1C2=O", "values": [{"measurement": "GI50", "setting": "T47D", "result": 34, "unit": "nM"}, {"measurement": "GI50", "setting": "CCRF-CEM", "result": 62, "unit": "nM"}, {"measurement": "Activity", "setting": "NCI-H460", "result": 0, "unit": "%"}, {"measurement": "Activity", "setting": "SF-268", "result": 1, "unit": "%"}, {"measurement": "Activity", "setting": "MCF7", "result": 0, "unit": "%"}, {"measurement": "GI50", "setting": "MOLT-4", "result": 55, "unit": "nM"}, {"measurement": "GI50", "setting": "HL-60", "result": 91, "unit": "nM"}, {"measurement": "GI50", "setting": "SR", "result": "< 10", "unit": "nM"}, {"measurement": "GI50", "setting": "SNB-19", "result": 80, "unit": "nM"}]}
{"smiles": "COc1cc2c(cc1OCc1ccccc1)N=C[C@@H]1C/C(=C\\C(=O)NCCN3C(=O)c4cccc5cccc(c45)C3=O)CN1C2=O", "values": [{"measurement": "Activity", "setting": "NCI-H460", "result": 101, "unit": "%"}, {"measurement": "Activity", "setting": "SF-268", "result": 95, "unit": "%"}, {"measurement": "Activity", "setting": "MCF7", "result": 89, "unit": "%"}]}
{"smiles": "COc1cc2c(cc1OCCCN1C(=O)c3cccc4cccc(c34)C1=O)N=C[C@@H]1C/C(=C\\C(=O)NCCCN3C(=O)c4cccc5cccc(c45)C3=O)CN1C2=O", "values": [{"measurement": "Activity", "setting": "NCI-H460", "result": 102, "unit": "%"}, {"measurement": "Activity", "setting": "SF-268", "result": 97, "unit": "%"}, {"measurement": "Activity", "setting": "MCF7", "result": 86, "unit": "%"}]}
